Screening results deposited in PubChem BioAssay by several laboratories.
STAT1 inh – STAT1 signaling inhibition. NIH 3T3 STAT1-luciferase reporter, IFN-gamma, luminescence. inhibition, % at 5.5 µM. 0.35% of 200,000 active. AID 920;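 active = inhibition above a set limit, the mean inhibition across all tested compounds plus 3 SD, cut at about 34% in these data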;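 also: 0% = IFN-gamma with DMSO and 100% = IFN-gamma with 300 µM nifuroxazide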
STAT3 inh – STAT3 signaling inhibition; 0.89% of 190,000 active; AID 862; U3A cells, IL-6 STAT3-luciferase reporter, luminescence; host cell line lacks STAT1; inhibition, % at 5.5 µM;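 active = inhibition above the mean inhibition across all screened compounds plus 3 SD, cut at about 44% in these data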;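 also: 0% = DMSO only wells and 100% = 100 µM nifuroxazide control wells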
TRAIL sens C8 – caspase-8 TRAIL sensitization; 1% of 360,000 active; inhibition (viability loss, TRAIL sensitization), % at 10 µM; AID 624354; NB7+C8 cells + TRAIL, ATPlite viability luminescence;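 active = compounds causing at least 50% loss of cell viability in the single-dose screen, relative to plate controls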
STAT3 activator – STAT3 signaling activation; AID 871; activation (% of control), % at 5.6 µM; 0.91% of 190,000 active; U3A cells, IL-6 STAT3-luciferase reporter, luminescence; 100% = signal with IL-6 EC80 alone;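 active = activation above the screen-wide mean of compound activation plus 3 SD, cut at about 130% in these data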;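 also: 0% = background luminescence of wells with medium and substrate only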
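Detection: reporter luminescence signal / Assay system: STAT1-lacking human U3A cells, STAT3 luciferase reporter / Incubation: compound pre-incubation 1 h before IL-6, then 6 h stimulation at 37 °C / Control set: IL-6-only high control / Read-out: % activation relative to IL-6 control / Probe or stimulus: Interleukin-6, 33 ng/mL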
PPC-1+TRAIL kill – PPC-1 cancer cell killing with TRAIL present | PPC-1 cells + TRAIL, ATPLite viability luminescence | cell killing (% activity), % at 4 µM or 5 µM | 0.41% of 220,000 active;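 active = cell killing above 50% in the first pass at 4 µM, then a duplicate retest at 5 µM averaging 50% or more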;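 also: plate controls were cells with TRAIL plus DMSO for no effect and medium-only wells lacking cells for full effect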
The depositor's hits bear a star; / = no result given. Hits are enriched below; roughly 1.8% of the tested compounds scored in any of these assays.

SMILES | STAT1 inh | STAT3 inh | TRAIL sens C8 | STAT3 activator | PPC-1+TRAIL kill
COc1nn(-c2ccccc2)c(=O)c(Cl)c1Cl | / | / | 91* | / | /
CN(c1ccccc1)S(=O)(=O)c1ccc(NC(=O)c2nc(S(C)(=O)=O)ncc2Cl)cc1 | / | / | 93* | / | /
CCOc1ccc(/C=C/C(=O)Nc2cccc(C(C)=O)c2)cc1 | -40 | 9 | 55* | 95 | 21
CCC(CN(C)C)Oc1cc(NCc2ccccc2)c2ncn(C(C)C)c2c1 (stereo not given) | / | / | 58* | / | /
CC(C)c1ccc(/C=C/C(=O)O)cc1 | / | / | 5 | / | 13
CC(=O)NCCNC(=O)C1(C)Cc2c(-c3cccc(NC(C)=O)c3)ccnc2O1 (stereo not given) | / | / | -3 | / | /
O=[N+]([O-])c1ccc(Sc2ccncn2)c([N+](=O)[O-])c1 | / | / | 53* | / | /
CCc1ccc(S(=O)(=O)/N=C2\C=CC(=O)c3ccccc32)cc1 | 3 | -50 | / | 145* | 12
C/C(=N/N=C/c1ccc(N(C)C)cc1)c1ccccc1 | -37 | 0 | 56* | 100 | 18
COc1ccc(C(=O)Nc2nc3ccccc3[nH]2)cc1 | / | / | 91* | / | /
CNc1nc(N/N=C/c2cc3c(cc2[N+](=O)[O-])OCO3)nc(Nc2ccccc2)n1 | -15 | 15 | -6 | 89 | 26
COc1ccccc1NC(=O)c1ccc(Br)o1 | -3 | 9 | -3 | 95 | 9
Cc1cc(C)[n+]2[nH]c(N)c(N=Nc3ccccc3)c2n1 | / | / | 5 | / | /
Cc1ccccc1S(=O)(=O)N1C[C@H]2CON(C)[C@H]2C[C@H]1c1cccc(-c2ccc(C#N)cc2)c1 | / | / | 11 | / | /
O=C(Nc1nc2ccccc2[nH]1)c1cccc(F)c1 | / | / | 43 | / | /
CC(OC(=O)c1ccc(Cl)c(S(=O)(=O)N2CCOCC2)c1)C(=O)NC1CCCCC1C (stereo not given) | / | / | 5 | / | /
O=C(Oc1ccc(Br)cc1C(=O)/C=C/c1ccccc1F)c1ccco1 | -1 | -39 | 24 | 140* | /
CCc1sc(C(=O)N(CCCOC)c2c(N)n(CC(C)C)c(=O)[nH]c2=O)cc1C | / | / | -3 | / | /
O=C(Cn1ncc(N2CCOCC2)c(Cl)c1=O)c1ccc(Cl)cc1 | -6 | -11 | 6 | 113 | -12
O=C(CCl)N(Cc1cc(=O)[nH]c2ccccc12)c1ccccc1 | / | / | 47 | / | /
Cc1ccc(CN2[C@@H](Cc3ccccc3)C(=O)CS2(=O)=O)cc1 | / | / | 64* | / | /
CC1=C(C(=O)N2CCCCCC2)CC(CC(=O)NCCN2CCOCC2)C(=O)N1CCCN1CCCC1=O (stereo not given) | / | / | 5 | / | /
COc1ccc(-n2c(C)cc(C3=NNC(=NC4CC4)SC3)c2C)cc1 | 62* | 28 | 4 | 80 | 2
CCCc1ccc(-c2cc(C(=O)NC3=NCCS3)c3ccccc3n2)cc1 | -15 | -7 | 72* | 102 | 54*
CCC(C)NC(=O)c1ccc2c(Cl)c3c(nc2c1)CCC3 (stereo not given) | / | / | 41 | / | 18
SMILES | STAT1 inh | STAT3 inh | TRAIL sens C8 | STAT3 activator | PPC-1+TRAIL kill
Cc1cc(C(=O)C(C)Sc2cccc[n+]2[O-])c(C)n1-c1ccc(Cl)cc1 (stereo not given) | -10 | 11 | 9 | 97 | -4
CN(C(=O)COC(=O)c1cnc(Cl)c(Cl)c1)C1CCCCC1 | / | / | 69* | / | /
Cc1nc(-c2cccc(NC(=O)c3ccc(Br)o3)c2)cs1 | / | / | 5 | / | /
CC(=O)N(C)c1ccc(N=Nc2ccc3ncccc3c2)cc1 | / | / | 62* | / | /
O=C(Sc1cccc2cccnc12)c1ccccc1Br | / | / | -4 | / | /
Cc1sc(NC(=S)NC(=O)CCc2ccccc2)c(C(N)=O)c1C | -15 | -62 | -31 | 156* | 6
O=C(NC1CCCCC1)C1Cc2ccccc2CN1S(=O)(=O)c1ccc(F)cc1 (stereo not given) | -1 | -7 | 10 | 107 | 12
O=C1NC[C@H](CCCCN2CCN(CC3CCCCC3)C(=O)C2=O)N(CCC2CCCCC2)C1=O | / | / | -8 | / | /
CCCn1c(C)cc(C(=O)COC(=O)c2cc(=O)[nH]c3ccccc23)c1C | / | / | 57* | / | /
CC1OC(CC(=O)O)CC2=C1C(=O)c1c(O)cccc1C2=O (stereo not given) | / | / | 92* | / | /
O=C(Nc1nc2ccccc2[nH]1)c1cccc(Br)c1 | / | / | 34 | / | /
COC(=O)c1ccc(N/C=C/C(=O)c2ccccc2)cc1 | / | / | 55* | / | /
Cn1c(CC2C(=O)Nc3ccc(Br)cc32)nc2ccccc2c1=O (stereo not given) | 14 | -36 | -2 | 133* | -1
COC(=O)Cn1c(=O)c(C(=O)CCl)c(N)n(Cc2ccccc2)c1=O | / | / | 82* | / | 10
CCOC(=O)[C@]12CCC=C1N(Cc1cccc3ccccc13)C(=O)[C@H](CC(=O)NCc1ccc(C)o1)C2 | / | / | 16 | / | /
CCCn1c2c(c(O)c(C(=O)Nc3ccccc3)c1=O)CCCC2 | -2 | -28 | -11 | 133* | 14
CCc1ccc(NC(=O)CS(=O)CC(=O)Nc2ccc(N3CCOCC3)cc2)cc1 (stereo not given) | / | / | 23 | / | /
COc1ccccc1C(=O)Nc1ccc2c(c1)OCO2 | -35 | -19 | 6 | 124 | -11
COc1ccc(C(=O)Nc2nc3ccccc3s2)cc1 | / | / | 60* | / | /
O=C(Oc1c(CN2CCOCC2)cc(Cl)c2cccnc12)c1ccccc1F | 5 | 5 | 54* | 101 | 23
O=C(COC(=O)COc1ccc2c(c1)CCC2)Nc1ccccc1C(F)(F)F | / | / | -6 | / | /
COCCNC(=O)c1ccc2c3n(nc2c1)-c1ccc(Cl)cc1CO3 | / | / | 14 | / | 26
O=C(N/N=C/c1cccs1)C(=O)Nc1cccc(Cl)c1 | -11 | 19 | -17 | 85 | 7
O=C(c1ccco1)N1CCN(C(=O)c2cc(-c3ccccn3)nc3ccc(Cl)cc23)CC1 | -1 | -38 | 5 | 135* | 12
CC(C)c1ccc2[nH]c(O)c(N=NC(=O)c3cccc(S(=O)(=O)Nc4cccc(Cl)c4)c3)c2c1 | / | / | 50* | / | 6
SMILES | STAT1 inh | STAT3 inh | TRAIL sens C8 | STAT3 activator | PPC-1+TRAIL kill
O=C(NCCc1ccccc1)C(c1cccs1)N(C(=O)CCl)c1ccc(Cl)cc1 (stereo not given) | 15 | 30 | 96* | 77 | 9
COCc1cccc(-c2csc(C(NC(C)=O)c3ccc(F)c(F)c3)n2)c1 (stereo not given) | / | / | -18 | / | /
CCOc1ccc(C(=O)Nc2ccc3c(c2)OCCO3)cc1 | / | / | 55* | / | /
COc1ccc(C(c2nnnn2Cc2ccccc2)N2CCN(c3nc4ccccc4s3)CC2)cc1 (stereo not given) | -2 | -4 | 7 | 109 | -5
Nc1ncnc(N)c1N=Nc1ccccc1 | / | / | 66* | / | /
COc1cc(C(=O)NC2CC(C)(C)CC(C)(C)C2)ccc1OC1CCN(C(C)=O)CC1 | / | / | -4 | / | /
Cc1cc(C)c(S(=O)(=O)Nc2ncn[nH]2)c(C)c1 | / | / | -2 | / | /
N#CC(c1cccc(Cl)c1)c1ccc2c(C(F)(F)F)cc(C(F)(F)F)nc2n1 (stereo not given) | 61* | 86* | 30 | 29 | 33
COc1ccc2nc(NNC(=O)c3cc(=O)c4ccccc4o3)sc2c1 | -15 | / | 48* | / | 16
